Compound activity from PubChem BioAssay.
UCH37 DUB inh = human UCH37 deubiquitinating enzyme inhibition; Q9Y5K5; purified proteasome/UCH37, Ub-AMC cleavage fluorescence; inhibition, % (no concentration beside the values); actives 0.33% (n = 330,000);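 active = mean inhibition over replicate wells above about 20%, limit read from the data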
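Schedule: 30 min plus 25 min, room temperature / Material: human UCH37 within purified proteasomes / Technique: AMC fluorescence intensity at 355/460 nm / Buffer or medium: pH 7.4 Tris-HCl (50 mM) with ovalbumin, ATP-MgCl2, DTT / Controls: wells without proteasome as full block, compound-free enzyme plus substrate as uninhibited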
FAS TE block = FAS thioesterase (human) inhibition. P49327. actives 0.67% (n = 360,000). recombinant FAS-TE, OMFH fluorogenic substrate, fluorescence endpoint. inhibition, % at 15 µM;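 active = compounds whose normalised, plate-corrected inhibition of enzyme fluorescence in the single-dose primary screen is 50% or more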
ALR H2O2 inh = inhibitors of human sulfhydryl oxidase ALR. AID 485317. purified ALR, DTT oxidation, H2O2 HRP-luminol luminescence. actives 3.8% (n = 290,000). inhibition, % (test concentration not listed). P55789;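 active = mean replicate inhibition above about 79%, with every replicate also reaching it, limit read from the data; inconclusive = only one of the two criteria met; inactive = mean below limit and not every replicate reaching it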
HDAC3 inhib = human HDAC3 inhibition; O15379; recombinant HDAC3, fluorogenic peptide/trypsin coupled, fluorescence; inhibition, % at 8.3 µM; actives 0.15% (n = 320,000); AID 2718; in the data active = inhibition above about 26%, passing the limit was not always enough; inconclusive = no clear call, values can overlap the other calls
Rtt109 Vps75 = C. albicans Rtt109 histone acetyltransferase inhibition; actives 0.16% (n = 330,000); Q5AAJ8; purified Rtt109/Vps75, ThioGlo CoA-SH fluorescence, 4 h; inhibition, % at 34.9 µM;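 active = inhibition of at least 50% in every replicate; inconclusive = best replicate reaches 50% inhibition but some replicates fall short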
M18AAP inhibitor = PfM18AAP enzyme inhibition; recombinant PfM18AAP, H-Glu-NHMec fluorogenic cleavage; inhibition, % at 7.35 µM; actives 1.2% (n = 290,000); AID 1822;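 active = inhibition above the campaign mean inhibition over all tested compounds plus 3 SD, cut at about 28% in these data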
UCH37 reconfirm = reconfirmed inhibitor of human deubiquitinase UCH37; shares compounds with UCH37 DUB inh; Proteasome-bound UCH37, Ub-AMC cleavage fluorescence; inhibition, % at 20 µM; actives 27% (n = 480);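 active = average inhibition over replicates above about 50%, so the earlier screening hit is confirmed, limit read from the data; inactive = the rest, counted as false positives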;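 also: based on cleavage rate fitted by regression over a 30 min kinetic read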
FAS-TE conf = confirmation of human fatty acid synthase thioesterase inhibitors; shares compounds with FAS TE block; recombinant FAS-TE, OMFH fluorogenic substrate, fluorescence; inhibition, % at 15 µM; actives 45% (n = 2,300); AID 624325;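 active = compounds inhibiting the enzyme by at least 50% at 15 µM in any one of the replicates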
Numbers stand for hits; – = inactive; ? = inconclusive; · = no result shown. Hits are enriched below; roughly 4.6% of the tested compounds scored in any of these assays.

SMILES	UCH37 DUB inh	FAS TE block	ALR H2O2 inh	HDAC3 inhib	Rtt109 Vps75	M18AAP inhibitor	UCH37 reconfirm	FAS-TE conf
O=C(Cn1cnc2cc([N+](=O)[O-])ccc2c1=O)Nc1ccc2c(c1)OCO2	–	75	–	–	–	–	·	53
S=c1[nH]nc(-c2ccccn2)n1N=Cc1ccc(-c2ccccc2Cl)o1	–	·	·	·	·	·	·	·
CSCC[C@H](NC(=O)c1cc([N+](=O)[O-])ccc1Cl)c1nc2ccccc2[nH]1	–	63	–	–	–	–	·	–
O=C1c2ccccc2C(=O)N1CC(O)Cn1nnc2ccccc21 (stereo unspecified)	–	–	–	–	–	–	·	·
O=C(Nc1ccccc1)ON=Cc1ccc(F)cc1	–	·	·	·	·	·	·	·
Cc1ccc(/C=C(\C#N)C(=O)NCC2CCCO2)o1 (stereo unspecified)	–	–	–	–	–	–	·	·
CC(C)(C)N1C(=O)[C@H]2[C@@H](c3ccc(Br)cc3)N3C(=O)N(c4ccc(Br)cc4)C(=O)[C@@]3(Cc3ccccc3)[C@H]2C1=O	–	91	–	–	–	–	·	51
Cc1[nH][nH]c(=O)c1C(c1ccc(-c2cccc(Cl)c2)o1)c1c(C)[nH][nH]c1=O	81	54	–	–	–	–	84	–
NS(=O)(=O)c1ccc(NC(=O)COC(=O)c2ccc([N+](=O)[O-])s2)cc1	69	–	–	–	–	–	–	·
CCOC(=O)c1c(C)n(-c2ccc(C)cc2)c2c(CC(C)=O)c(Br)c(OC)c(O)c12	–	–	–	–	–	–	·	·
CCCOc1ccc(C=NNC(=O)C(C)Sc2ccccn2)cc1OCC (stereo unspecified)	–	·	·	·	·	·	·	·
COc1ccccc1NC(=O)COC(=O)c1ccc([N+](=O)[O-])s1	72	–	·	–	–	–	–	·
COc1ccc(C=Nn2c(C)nnc2C)c(OC)c1	–	·	·	·	·	·	·	·
O=c1c(=Cc2cccnc2)sc2nc3ccccc3n12	–	·	·	·	·	·	·	·
COc1ccc(-c2ncccc2O)cc1	–	–	–	–	–	–	·	·
COc1ccc(-c2csc(NC(=O)COc3ccc(N(C)S(=O)(=O)c4ccc(C)cc4)cc3)n2)cc1	–	53.3	·	–	–	–	·	–
Cc1ccc(NC(=O)COC(=O)c2ccc([N+](=O)[O-])s2)c(C)c1	31	–	–	–	–	–	–	·
CC(C)(C)OC(=O)NCc1ccc(CNC(=O)c2[nH]cnc2C(=O)NC2CCN(C(=O)OC(C)(C)C)CC2)cc1	39	54	–	?	?	·	–	–
COc1ccc([N+](=O)[O-])cc1NC(=O)c1ccc(CN(c2ccc(C)c(C)c2)S(C)(=O)=O)cc1	47	68	–	–	·	–	–	–
COc1ccccc1N(N=C1Sc2ccccc2C1=O)C(C)=O	71	·	·	·	·	·	–	·
COc1ccc(OC)c(C=NNC(=O)c2[nH]nc3c2CCc2ccccc2-3)c1	–	·	·	·	·	·	·	·
CCC(=NNC(N)=O)c1ccc(OC(F)F)cc1	–	·	·	·	·	·	·	·
CCOC(=O)C1=C(C)NC(=O)NC1c1ccc(N(C)C)cc1 (stereo unspecified)	–	–	·	·	–	–	·	·
COc1ccc2nc(-c3cccc(N)c3)[nH]c2c1	–	–	·	–	–	–	·	·
COc1ccc2[nH]c3c(c2c1)CCN1C(=O)C(CC(=O)NC/C=C(\C)CCC=C(C)C)C[C@H](C(=O)N2CCOCC2)[C@@]31CCC1CCCC1 (stereo partly specified)	–	–	·	·	–	·	·	·
SMILES	UCH37 DUB inh	FAS TE block	ALR H2O2 inh	HDAC3 inhib	Rtt109 Vps75	M18AAP inhibitor	UCH37 reconfirm	FAS-TE conf
CCOC(=O)c1c(=O)n(O)c2ccc(C)cc2[n+]1[O-]	39	–	–	–	–	–	–	·
Cc1ccc([N+](=O)[O-])cc1C=NNc1nnnn1-c1ccccc1	–	·	·	·	·	·	·	·
Cc1ccc(-n2c(SCC(=O)Nc3cc(S(=O)(=O)N4CCOCC4)ccc3Cl)nc3ccccc3c2=O)cc1	·	95	·	–	–	–	·	–
COc1ccc(N(C(=O)c2ccc(Cl)cc2)C2=CC3CCC(C2)N3C)cc1 (stereo unspecified)	42	–	–	–	–	–	–	·
CC(=O)N(N=C1Sc2ccccc2C1=O)c1ccc(C)cc1C	35	·	·	·	·	·	–	·
Cc1cc(C)c(S(=O)(=O)N=C2C=C(SCC(=O)O)C(=O)c3ccccc32)cc1C	49	·	·	·	·	·	82	·
CSc1nc2ccccc2n1Cc1cccc([N+](=O)[O-])c1	–	59	–	–	–	–	·	–
CC(=NOCON=C(C)c1ccccc1)c1ccccc1	–	·	·	·	·	·	·	·
CCS(=O)(=O)c1ccc(-c2csc(-c3ccccc3Cl)n2)c(Cl)c1Cl	–	72.3	·	–	–	–	·	–
CCOC(=O)/C(=C\C=C1/Sc2cc(OCC)c(OCC)cc2N1CC)C(C)=O	29	–	93	–	–	–	–	·
C/C(C=NNC(=O)c1c(Br)cnn1C)=C\c1ccccc1	–	·	·	·	·	·	·	·
CN(C)c1ccc(C=NNC(=O)C[n+]2ccccc2)cc1	–	·	·	·	·	·	·	·
O=C(CC1C[C@H](C(=O)N2CCOCC2)[C@@]2(CCC3CCCC3)c3[nH]c4ccccc4c3CCN2C1=O)NCc1ccco1 (stereo partly specified)	–	84.2	–	–	–	·	·	91.6
Cc1cc2cc(CN(Cc3cccs3)S(=O)(=O)c3ccc4c(c3)OCCO4)c(=O)[nH]c2cc1C	·	–	–	–	–	–	·	·
CCc1cccc(NC(=O)COC(=O)c2cc([N+](=O)[O-])ccc2N2CCOCC2)c1	–	87	–	–	·	·	·	89
Cc1cc2c(cc1C)C(c1cccc([N+](=O)[O-])c1)CC(=O)N2 (stereo unspecified)	–	60	–	–	–	–	·	79
O=C(CCCOc1ccccc1)Nc1cccc([N+](=O)[O-])c1	–	–	–	–	–	–	·	·
NC(=O)COC(=O)c1ccc(Cl)c(S(=O)(=O)N(Cc2ccccc2)c2ccc(Cl)cc2)c1	39	–	–	–	–	–	–	·
CN(CC(=O)Nc1ccccc1Cl)C(=O)COC(=O)c1ccc([N+](=O)[O-])s1	76	–	–	–	–	·	–	·
N#CC1(NC(=O)COC(=O)c2cc([N+](=O)[O-])ccc2N2CCCC2)CCCCC1	–	66	–	–	–	·	·	75
N#Cc1c(-c2ccc(Cl)cc2)cc(-c2ccccc2)nc1SCC(=O)O	–	–	–	–	–	–	·	·
COc1cc(C=Nn2cnnc2-n2nc(C)cc2C)cc([N+](=O)[O-])c1O	29	·	·	·	·	·	–	·
COc1cccc(C(=O)C[n+]2ccccc2C=NO)c1	–	·	·	·	·	·	·	·
CC(=NNC(=O)c1c(Br)cnn1C)c1ccc(NC(=O)c2ccc(F)cc2)cc1	–	·	·	·	·	·	·	·
O=C(NCc1ccccc1)/C(=C/c1ccc([N+](=O)[O-])cc1)NC(=O)c1ccco1	–	–	–	–	–	–	·	·
CCOc1ccc(Nc2cc(C)c3ccccc3n2)cc1	–	–	–	–	–	–	·	·
CCCCCOC(=O)C1=C(C)NC(=O)NC1c1ccc([N+](=O)[O-])cc1 (stereo unspecified)	–	58	·	–	–	–	·	57
